Assay outcomes deposited in PubChem BioAssay by Johns Hopkins Ion Channel Center.
Hits are enriched below; roughly 3.5% of the tested compounds scored in any of these assays.
MrgX1 allo act – human MrgX1 positive allosteric modulation, primary screen. MrgX1-HEK293, Fluo-4 calcium flux, FDSS; active compounds read high. B-score at 10 µM. 310,000 compounds, 0.63% hits. Q96LB2;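 active means plate-corrected calcium response at least 3 library SD above typical, normal starting fluorescence, not activating the receptor alone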;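 further: compound read alongside a low EC10 to EC30 dose of BAM8-22 agonist; peak minus trough fluorescence over baseline measured at the second addition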
Target sequence (Q96LB2 whole entry, looked up): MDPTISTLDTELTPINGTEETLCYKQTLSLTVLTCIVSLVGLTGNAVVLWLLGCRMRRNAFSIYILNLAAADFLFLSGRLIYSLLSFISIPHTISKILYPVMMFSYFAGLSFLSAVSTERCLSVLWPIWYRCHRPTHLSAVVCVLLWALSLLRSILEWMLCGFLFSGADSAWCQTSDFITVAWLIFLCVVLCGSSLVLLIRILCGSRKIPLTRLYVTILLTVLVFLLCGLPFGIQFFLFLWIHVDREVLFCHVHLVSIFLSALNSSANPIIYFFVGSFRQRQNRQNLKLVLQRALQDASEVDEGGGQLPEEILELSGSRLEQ
RGS4 pot – potentiators or activators of RGS4 | HEK293 M3R/inducible RGS4, carbachol calcium flux Fluo4; active compounds read low | B-score at 10 µM | 310,000 compounds, 0.92% hits | AID 463111;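 active means B-score of the integrated calcium signal more than 4 SD below the library mean, with starting fluorescence not abnormally high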;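 further: negative B-score means reduced calcium response which marks RGS4 activation or potentiation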
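Also added: carbachol at ECmax as muscarinic agonist stimulus; Assay system: HEK293 cells with stable M3R and inducible RGS4; Timing: overnight RGS4 induction, 30 min dye load 37 °C, 20 min compound RT; Measured by: Fluo4-AM (2 µM) calcium-flux fluorescence, kinetic read.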
MrgX1 antag – human MrgX1 receptor antagonism, primary screen; B-score at 10 µM; MRGX1-HEK293 calcium flux, Fluo-4, BAM8-22 antagonism; active compounds read low; 310,000 compounds, 1.3% hits; Q96LB2;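 active means calcium-response B-score plate-corrected more than 3 library SD below zero, starting fluorescence within 5 deviations, no agonist response on first addition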;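 further: peak minus trough fluorescence over baseline after final BAM8-22 challenge near maximal dose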
MrgX1 agonist – activates human MrgX1 receptor signaling; Q96LB2; MrgX1-HEK293 cells, Fluo-4 calcium fluorescence, agonist mode; active compounds read high; B-score at 10 µM; 310,000 compounds, 0.44% hits; AID 588627;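 active means calcium response B-score plate-corrected fluorescence ratio at least 3 library SD, with starting fluorescence B-score inside 5 SD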
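times = overnight plating, then 30 min 37 °C plus 30 min room-temperature dye loading | assay system = stable human MrgX1 HEK293 cell line | input = fifteen thousand cells per well | signal = kinetic calcium dye fluorescence, Fluo-4 NW | dosing = compound delivered in addition one of three | read-out = B-scored fluorescence response ratio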
RGS4 block – human RGS4 inhibition; AID 463165; HEK293 M3R/RGS4 inducible, Fluo-4 calcium flux; active compounds read high; triggered by carbachol at its EC20; 310,000 compounds, 0.45% hits; B-score at 10 µM;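 active means B-score, a plate-corrected calcium signal, over three deviations above library mean, with baseline fluorescence within five deviations of library mean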;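 further: RGS4 expression induced by doxycycline in cells with stable M3 receptor; B-score is computed from the integrated fluorescence ratio over baseline after carbachol; higher B-score means a larger calcium signal and so more RGS4 inhibition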
Target sequence (P49798 whole entry, looked up): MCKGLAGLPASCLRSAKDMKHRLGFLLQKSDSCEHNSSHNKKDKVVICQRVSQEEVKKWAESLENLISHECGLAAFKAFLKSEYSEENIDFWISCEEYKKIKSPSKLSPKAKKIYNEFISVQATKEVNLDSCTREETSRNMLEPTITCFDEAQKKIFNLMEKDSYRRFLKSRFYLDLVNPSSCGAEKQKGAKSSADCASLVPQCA
MrgX1 ag reconf – reconfirmed activator of human MrgX1 receptor signaling | activation, % at 10 µM | shares compounds with MrgX1 agonist | 600 compounds, 78% hits | MrgX1-HEK293, Fluo-4 calcium fluorescence, FDSS;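 active means calcium signal rise, corrected for plate position, at least 3 library SD high, with starting brightness within 5 such deviations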; further: reference of the scale not given here
HEK293 Ca flux – activity in parental HEK293 cells lacking MrgX1 | shares compounds with MrgX1 antag | fluorescence ratio F(max-min)/F0 at 10 µM | 4,000 compounds, 2% hits | Fluo-4 calcium fluorescence, FDSS | AID 624111;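 active means duplicate-averaged calcium fluorescence ratio at least three times the standard deviation of buffer wells, a nonspecific response in parental cells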
HEK293 Ca counter – activity in parental HEK293 cells without MrgX1. parental HEK293 calcium flux, Fluo-4 fluorescence ratio; active compounds read high. fluorescence ratio F(max-min)/F0 at 10 µM. 4,000 compounds, 0.4% hits. shares compounds with MrgX1 antag;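 active means calcium fluorescence ratio, averaged over duplicates, at least 3 SD of the buffer-well ratio, meaning a nonspecific response in receptor-free cells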;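 further: untransfected parental HEK293 lacking MrgX1 used as counterscreen for MrgX1 allosteric activators; fluorescence change taken during the second addition on a kinetic imager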
HEK293 Ca cntr2 – activity in parental HEK293 cells lacking MrgX1 receptor; shares compounds with MrgX1 antag; Fluo-4 calcium fluorescence (FDSS); active compounds read high; fluorescence ratio F(max-min)/F0 at 10 µM; 4,000 compounds, 8.7% hits; AID 624115;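 active means calcium fluorescence ratio at least three times the spread of buffer wells, meaning a non-specific response in parental cells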
Active calls of the source: *; i = inactive; nt = not tested or not shown.

SMILES | MrgX1 allo act | RGS4 pot | MrgX1 antag | MrgX1 agonist | RGS4 block | MrgX1 ag reconf | HEK293 Ca flux | HEK293 Ca counter | HEK293 Ca cntr2
N#CC1(Nc2ccccc2)C(=O)Nc2ccccc21 (stereo not drawn) | i | i | i | 37.4* | i | 137.4%* | i | i | i
Cc1cc(C)c(S(=O)(=O)N2CCCCC2)c(C)c1N(C)S(=O)(=O)c1ccc(Cl)cc1 | i | i | i | i | i | nt | nt | nt | nt
O=C(NNS(=O)(=O)c1ccc(F)cc1)c1cccc(O)c1 | i | i | i | i | i | nt | nt | nt | nt
CN(C)c1ccc(N2C(=NC(=O)CC3CCCCC3)SC3CS(=O)(=O)CC32)cc1 (stereo not drawn) | i | i | i | i | i | nt | nt | nt | nt
CC1CN(C(=O)c2cc3cc(F)ccc3[nH]2)CC(C)O1 (stereo not drawn) | i | i | i | i | i | nt | nt | nt | nt
CC(C)c1ccc(N(C(=O)c2csnn2)C(C(=O)NC2CCCC2)c2cccnc2)cc1 (stereo not drawn) | i | i | i | 32.7* | i | i | i | i | i
CC(=O)Cc1nsc(NC(=O)c2oc(-c3ccccc3Cl)cc2C)n1 | i | i | i | 36.5* | i | 112.4%* | i | i | i
O=S(=O)(Nc1nc2ccccc2nc1Nc1ccc(N2CCOCC2)cc1)c1cc(Cl)ccc1Cl | i | i | i | i | i | nt | nt | nt | nt
COC(=O)c1sc(-c2cccs2)cc1NC(=O)/C=C/C(=O)O | i | i | i | i | i | nt | nt | nt | nt
Cc1csc(N/N=C/c2ccccc2F)n1 | i | i | i | i | i | nt | nt | nt | nt
O=C(Nc1ccccc1)Nc1ccc2ccccc2c1 | i | i | i | 33.9* | i | i | i | i | i
Cc1ccc(C)c(N/C(N)=N/c2nc(C)cc(C)n2)c1 | i | i | i | 58.5* | i | 385.0%* | i | i | 85.3*
O=C(O)CN1C(=O)c2cccc(Oc3ccc(Cl)cc3)c2C1=O | i | i | i | i | i | nt | nt | nt | nt
O=c1oc(-c2ccccc2Cl)nc2ccsc12 | i | i | i | 50.9* | i | 210.3%* | i | i | 59.7*
Nc1nc(-c2ccc3c(c2)CCO3)cs1 | i | i | i | 38.5* | i | 175.4%* | i | i | i
O=C(CCSc1ccccc1)N1CCCC1 | i | i | i | i | i | nt | nt | nt | nt
Cc1ccc(S(=O)(=O)CCC(=O)OCC(=O)c2cc(C)ccc2C)cc1 | i | i | i | i | i | nt | nt | nt | nt
O=S(=O)(Nc1cccc(-c2ccc3nncn3n2)c1)c1cccc(F)c1 | i | i | i | 36.7* | i | 177.0%* | i | i | i
Cc1cc(C)cc(OC(=O)COc2ccccc2C)c1 | i | i | i | i | i | nt | nt | nt | nt
O=C(Cn1c(=O)n(CCCC(=O)NC2CCCC2)c(=O)c2ccccc21)NCCC1=CCCCC1 | i | i | i | i | i | nt | nt | nt | nt
O=C(Nc1ccc(Br)cc1Cl)c1ccc2c(=O)n3c(nc2c1)CCC3 | i | i | i | 55* | i | 467.7%* | i | i | 102*
O=C1N/C(=N/O)S/C1=C/c1cccnc1 | i | i | i | i | i | nt | nt | nt | nt
COc1cccc(CN2CCN(Cc3cc4ccccc4[nH]3)CC2CCO)c1 (stereo not drawn) | i | i | i | 123* | i | 312.7%* | i | i | 49.1*
CCOC(=O)Nc1ccc2c(c1)N(C(=O)N(CC)CC)c1ccccc1CC2 | i | i | i | 38.4* | i | 161.0%* | i | i | 46.5*
Cc1cccc2c1Sc1ccccc1CC2=O | i | i | i | 33.2* | i | 112.8%* | i | i | i
c1ccc(Sc2nc(N3CCCCC3)nc(N3CCCCC3)n2)nc1 | i | i | i | 35.1* | i | 210.9%* | i | i | 58.6*
